In ChEMBL document CHEMBL5678799 (Biochem J, 2009):
Calls of active or inactive are those of the source. The calls are words filed in the database; no cut-off is given here.

Key:
[1] = molecular target: CDK2/Cyclin A2 (Homo sapiens) (UniProt P24941+P20248); test: Inhibition of recombinant human N-terminal GST-tagged CDK2 (2 to 298 residues)/N-terminal GST-tagged Cyclin A2 (171 to 432 residues) expressed in Escherichia coli assessed as remaining activity at 10 uM using YSPTSPSYSPTSPSYSPTSPKKK as substrate incubated for 30 mins in presence of [gamma-33P]ATP by filter binding method relative to control
Procedure, shortened: (§1)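 Incubations ran robotically for 30 min at room temperature (21 °C) under linear conditions. Results are percent activity remaining versus controls without compound, as the mean of triplicates ± S.D.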

[2] = molecular target: Inhibitor of nuclear factor kappa-B kinase subunit epsilon (Homo sapiens) (UniProt Q14164); test: Inhibition of recombinant human N-terminal GST-tagged IKKepsilon (1 to 716 residues) expressed in baculovirus infected Sf21 cells assessed as remaining activity at 1 uM using MBP as substrate incubated for 30 mins in presence of [gamma-33P]ATP by filter binding method relative to control
Procedure, shortened: (§2)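 Incubation was 30 min at room temperature (21 °C) under conditions linear with time and enzyme amount. Activity is reported as percent of control lacking compound, triplicate mean ± S.D.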

[3] = molecular target: Serine/threonine-protein kinase 3 (Homo sapiens) (UniProt Q13188); test: Inhibition of recombinant human N-terminal GST-tagged MST2 (2 to 491 residues) expressed in baculovirus infected Sf21 cells assessed as remaining activity at 1 uM using MBP as substrate incubated for 30 mins in presence of [gamma-33P]ATP by filter binding method relative to control
Procedure, shortened: (§3)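 Panel assays were run for 30 min at 21 °C, within the linear range for time and enzyme. […] Results are percent activity remaining relative to compound-free control, averaged from triplicate ± S.D.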

[4] = molecular target: Mitogen-activated protein kinase 13 (Homo sapiens) (UniProt O15264); test: Inhibition of recombinant human GST-tagged P38delta (1 to 365 residues) expressed in Escherichia coli assessed as remaining activity at 1 uM using MBP as substrate incubated for 30 mins in presence of [gamma-33P]ATP by filter binding method relative to control
Procedure, shortened: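 Kinase panel run robotically at 21 °C for 30 min, linear in time and enzyme. […] Compound tested at 1 or 10 µM. Activity given as percentage of incubations without compound, mean of triplicates ± S.D.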

[5] = molecular target: Serine/threonine-protein kinase pim-2 (Homo sapiens) (UniProt Q9P1W9); test: Inhibition of recombinant human N-terminal GST-tagged PIM2 (2 to 334 residues) expressed in Escherichia coli assessed as remaining activity at 1 uM using RSRHSSYPAGT as substrate incubated for 30 mins in presence of [gamma-33P]ATP by filter binding method relative to control
Procedure, shortened: (§4)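 Radiometric kinase panel run robotically at room temperature (21 °C) for 30 min, linear in time and enzyme. […] Activity is expressed as percent of control without compound, from triplicate determinations ± S.D.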

[6] = molecular target: Tyrosine-protein kinase SYK (Homo sapiens) (UniProt P43405); test: Inhibition of recombinant human N-terminal His6-tagged SYK (1 to 635 residues) expressed in baculovirus infected Sf21 cells assessed as remaining activity at 1 uM using Poly (Glu,Tyr) as substrate incubated for 30 mins in presence of [gamma-33P]ATP by filter binding assay relative to control
[7] = molecular target: Tyrosine-protein kinase CSK (Homo sapiens) (UniProt P41240); test: Inhibition of recombinant human N-terminal GST-tagged CSK (1 to 450 residues) expressed in Escherichia coli assessed as remaining activity at 10 uM Cdc2 peptide as substrate incubated for 30 mins in presence of [gamma-33P]ATP by filter binding method relative to control; procedure, shortened: as §1
[8] = molecular target: Insulin-like growth factor 1 receptor (Homo sapiens) (UniProt P08069); test: Inhibition of recombinant human N-terminal His6-tagged IGF1R (954 to 1367 residues) expressed in baculovirus infected Sf21 cells assessed as remaining activity at 10 uM using KKKSPGEYVNIEFG as substrate incubated for 30 mins in presence of [gamma-33P]ATP by filter binding method relative to control; procedure, shortened: as §4
[9] = molecular target: Maternal embryonic leucine zipper kinase (Homo sapiens) (UniProt Q14680); test: Inhibition of recombinant human N-terminal GST/C-terminal His6-tagged MELK (2 to 651 residues) expressed in Escherichia coli assessed as remaining activity at 10 uM using KKLNRTLSFAEPG as substrate incubated for 30 mins in presence of [gamma-33P]ATP by filter binding method relative to control; procedure, shortened: as §2
[10] = molecular target: Serine/threonine-protein kinase 3 (Homo sapiens) (UniProt Q13188); test: Inhibition of recombinant human N-terminal GST-tagged MST2 (2 to 491 residues) expressed in baculovirus infected Sf21 cells assessed as remaining activity at 10 uM using MBP as substrate incubated for 30 mins in presence of [gamma-33P]ATP by filter binding method relative to control; procedure, shortened: as §3
[11] = molecular target: Serine/threonine-protein kinase Nek2 (Homo sapiens) (UniProt P51955); test: Inhibition of recombinant human N-terminal His6-tagged NEK2A (1 to 445 residues) expressed in baculovirus infected Sf21 cells assessed as remaining activity at 10 uM using RFRRSRRMI as substrate incubated for 30 mins in presence of [gamma-33P]ATP by filter binding method relative to control
[12] = molecular target: Serine/threonine-protein kinase pim-2 (Homo sapiens) (UniProt Q9P1W9); test: Inhibition of recombinant human N-terminal GST-tagged PIM2 (2 to 334 residues) expressed in Escherichia coli assessed as remaining activity at 10 uM using RSRHSSYPAGT as substrate incubated for 30 mins in presence of [gamma-33P]ATP by filter binding method relative to control; procedure, shortened: as §4
[13] = molecular target: Serine/threonine-protein kinase pim-3 (Homo sapiens) (UniProt Q86V86); test: Inhibition of recombinant human N-terminal His6-tagged PIM3 (2 to 326 residues) expressed in baculovirus infected Sf21 cells assessed as remaining activity at 10 uM using RSRHSSYPAGT as substrate incubated for 30 mins in presence of [gamma-33P]ATP by filter binding method relative to control
[14] = molecular target: Mitogen-activated protein kinase; ERK1/ERK2 (Homo sapiens) (UniProt P27361+P28482); test: Inhibition of ERK1/2 in serum starved/PMA-stimulated HEK293 cells assessed as reduction in RSK phosphorylation at S380 residues at 1 uM incubated for 30 mins by immunoblot analysis; type: cell-based
MEF = test: Induction of cell cycle arrest in MEF cells assessed as accumulation at G2 phase at 3 uM incubated for 1 to 3 days by propidium iodide staining based flow cytometric analysis (reference value: 15.4 +/- 2.04%); type: toxicity; details: mouse, time 1-3 day
mTORC1 (Homo sapiens) [15] = molecular target: T1, mTORC1 (Homo sapiens) (UniProt P42345+Q8N122+Q9BVC4); details: HEK293, dose 30.0 nM, time 30.0 min
mTORC2 (Homo sapiens) = mTORC2 (Homo sapiens) (UniProt P42345+Q6R327+Q9BVC4+Q9BPZ7); details: HEK293, dose 100-1000 nM, time 12-48 hrs
mTORC1 (Homo sapiens) [16] = molecular target: T1, mTORC1 (Homo sapiens); details: HEK293, dose 30-1000 nM, time 30.0 min

Chain of Serine/threonine-protein kinase pim-2 (Homo sapiens) (Q9P1W9 whole entry, looked up, the tested form may be a part): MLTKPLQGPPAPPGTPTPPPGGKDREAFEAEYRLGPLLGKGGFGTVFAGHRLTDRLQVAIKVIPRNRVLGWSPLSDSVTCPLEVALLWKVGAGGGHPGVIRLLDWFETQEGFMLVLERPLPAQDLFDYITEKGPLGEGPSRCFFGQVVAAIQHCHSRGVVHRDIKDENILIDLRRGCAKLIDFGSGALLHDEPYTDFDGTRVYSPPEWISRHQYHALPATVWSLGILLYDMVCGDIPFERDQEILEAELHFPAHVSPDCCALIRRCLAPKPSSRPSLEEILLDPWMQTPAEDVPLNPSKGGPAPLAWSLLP
Chain of Serine/threonine-protein kinase 3 (Homo sapiens) (Q13188 whole entry, the tested form may be a part): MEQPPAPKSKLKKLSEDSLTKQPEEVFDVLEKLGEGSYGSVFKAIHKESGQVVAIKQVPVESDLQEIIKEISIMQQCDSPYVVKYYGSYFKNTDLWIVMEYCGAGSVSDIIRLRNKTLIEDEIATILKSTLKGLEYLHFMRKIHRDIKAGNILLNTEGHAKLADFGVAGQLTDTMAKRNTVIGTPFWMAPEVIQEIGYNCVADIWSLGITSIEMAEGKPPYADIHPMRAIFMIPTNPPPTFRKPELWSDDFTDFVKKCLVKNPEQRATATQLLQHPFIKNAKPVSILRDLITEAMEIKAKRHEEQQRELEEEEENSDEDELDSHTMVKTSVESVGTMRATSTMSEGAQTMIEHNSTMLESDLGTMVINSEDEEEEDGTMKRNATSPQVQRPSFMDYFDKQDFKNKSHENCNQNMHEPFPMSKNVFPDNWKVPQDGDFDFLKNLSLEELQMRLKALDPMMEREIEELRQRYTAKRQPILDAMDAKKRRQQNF
Chain of Mitogen-activated protein kinase 13 (Homo sapiens) (O15264 whole entry, the tested form may be a part): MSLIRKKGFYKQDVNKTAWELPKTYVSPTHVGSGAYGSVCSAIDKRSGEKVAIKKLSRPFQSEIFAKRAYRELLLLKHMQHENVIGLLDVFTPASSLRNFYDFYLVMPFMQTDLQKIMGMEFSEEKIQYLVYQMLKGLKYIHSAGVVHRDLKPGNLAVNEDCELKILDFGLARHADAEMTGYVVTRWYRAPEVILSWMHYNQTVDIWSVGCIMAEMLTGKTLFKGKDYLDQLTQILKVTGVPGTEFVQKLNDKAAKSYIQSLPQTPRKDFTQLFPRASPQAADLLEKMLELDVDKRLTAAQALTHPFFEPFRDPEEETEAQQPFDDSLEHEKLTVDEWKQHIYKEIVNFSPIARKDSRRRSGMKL
Chain of Inhibitor of nuclear factor kappa-B kinase subunit epsilon (Homo sapiens) (Q14164 whole entry, the tested form may be a part): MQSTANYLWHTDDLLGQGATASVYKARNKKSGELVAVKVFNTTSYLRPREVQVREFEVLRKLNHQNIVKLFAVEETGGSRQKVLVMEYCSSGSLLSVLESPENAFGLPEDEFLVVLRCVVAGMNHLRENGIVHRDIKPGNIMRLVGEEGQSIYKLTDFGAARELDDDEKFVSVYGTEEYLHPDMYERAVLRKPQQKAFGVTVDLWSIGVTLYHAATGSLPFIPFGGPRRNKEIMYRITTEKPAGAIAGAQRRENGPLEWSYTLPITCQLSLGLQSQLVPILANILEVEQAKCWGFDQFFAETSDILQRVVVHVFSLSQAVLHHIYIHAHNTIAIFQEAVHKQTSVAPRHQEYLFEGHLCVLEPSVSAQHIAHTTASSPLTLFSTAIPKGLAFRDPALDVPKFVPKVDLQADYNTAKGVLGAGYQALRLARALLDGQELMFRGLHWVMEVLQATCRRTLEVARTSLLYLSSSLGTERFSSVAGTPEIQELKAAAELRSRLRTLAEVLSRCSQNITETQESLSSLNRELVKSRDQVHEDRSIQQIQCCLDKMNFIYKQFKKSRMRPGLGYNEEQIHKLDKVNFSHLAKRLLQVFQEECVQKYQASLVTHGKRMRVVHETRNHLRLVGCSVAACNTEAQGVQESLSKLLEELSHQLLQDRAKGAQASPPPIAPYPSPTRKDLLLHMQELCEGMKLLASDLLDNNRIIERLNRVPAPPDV
Chain of Mitogen-activated protein kinase; ERK1/ERK2 (Homo sapiens) (P27361 whole entry, looked up): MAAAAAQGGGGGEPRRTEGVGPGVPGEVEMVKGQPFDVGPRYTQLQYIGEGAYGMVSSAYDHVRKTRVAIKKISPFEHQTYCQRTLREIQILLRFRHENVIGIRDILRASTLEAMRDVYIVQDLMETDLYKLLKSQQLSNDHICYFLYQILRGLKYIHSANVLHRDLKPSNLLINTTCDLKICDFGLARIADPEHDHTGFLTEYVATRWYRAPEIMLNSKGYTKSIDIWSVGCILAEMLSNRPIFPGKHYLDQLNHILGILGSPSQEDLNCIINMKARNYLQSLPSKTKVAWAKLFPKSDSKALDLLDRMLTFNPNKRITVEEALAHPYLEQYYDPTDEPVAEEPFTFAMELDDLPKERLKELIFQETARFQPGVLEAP
Chain of Mitogen-activated protein kinase; ERK1/ERK2 (Homo sapiens) (P28482 whole entry, looked up): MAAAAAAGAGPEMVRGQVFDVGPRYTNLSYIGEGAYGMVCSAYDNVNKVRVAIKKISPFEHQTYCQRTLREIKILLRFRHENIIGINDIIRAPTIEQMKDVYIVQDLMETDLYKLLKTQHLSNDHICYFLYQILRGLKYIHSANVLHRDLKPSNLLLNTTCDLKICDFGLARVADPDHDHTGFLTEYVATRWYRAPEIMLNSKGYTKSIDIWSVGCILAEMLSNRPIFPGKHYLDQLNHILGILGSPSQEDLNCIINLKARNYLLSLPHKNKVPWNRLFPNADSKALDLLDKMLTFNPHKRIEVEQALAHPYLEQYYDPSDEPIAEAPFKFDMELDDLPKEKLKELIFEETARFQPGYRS
Chain of Insulin-like growth factor 1 receptor (Homo sapiens) (P08069 31-736 limits assumed): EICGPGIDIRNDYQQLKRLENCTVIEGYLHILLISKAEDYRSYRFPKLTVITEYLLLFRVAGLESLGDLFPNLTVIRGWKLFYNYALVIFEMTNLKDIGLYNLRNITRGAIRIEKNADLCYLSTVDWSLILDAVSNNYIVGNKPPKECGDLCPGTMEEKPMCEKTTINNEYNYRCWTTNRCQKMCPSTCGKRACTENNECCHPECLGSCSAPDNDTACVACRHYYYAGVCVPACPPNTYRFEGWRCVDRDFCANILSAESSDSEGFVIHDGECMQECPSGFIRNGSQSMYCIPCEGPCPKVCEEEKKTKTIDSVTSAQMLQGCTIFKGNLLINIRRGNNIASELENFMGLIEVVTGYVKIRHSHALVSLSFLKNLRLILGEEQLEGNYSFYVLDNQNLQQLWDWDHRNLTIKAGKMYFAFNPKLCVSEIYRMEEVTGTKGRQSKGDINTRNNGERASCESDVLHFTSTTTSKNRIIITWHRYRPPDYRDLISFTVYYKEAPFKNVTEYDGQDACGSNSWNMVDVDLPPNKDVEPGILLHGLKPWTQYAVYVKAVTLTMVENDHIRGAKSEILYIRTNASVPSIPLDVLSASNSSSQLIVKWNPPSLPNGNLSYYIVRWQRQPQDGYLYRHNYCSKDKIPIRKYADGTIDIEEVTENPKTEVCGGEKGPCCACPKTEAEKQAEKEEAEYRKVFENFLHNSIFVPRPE
Chain of Insulin-like growth factor 1 receptor (Homo sapiens) (P08069 741-1367 limits assumed): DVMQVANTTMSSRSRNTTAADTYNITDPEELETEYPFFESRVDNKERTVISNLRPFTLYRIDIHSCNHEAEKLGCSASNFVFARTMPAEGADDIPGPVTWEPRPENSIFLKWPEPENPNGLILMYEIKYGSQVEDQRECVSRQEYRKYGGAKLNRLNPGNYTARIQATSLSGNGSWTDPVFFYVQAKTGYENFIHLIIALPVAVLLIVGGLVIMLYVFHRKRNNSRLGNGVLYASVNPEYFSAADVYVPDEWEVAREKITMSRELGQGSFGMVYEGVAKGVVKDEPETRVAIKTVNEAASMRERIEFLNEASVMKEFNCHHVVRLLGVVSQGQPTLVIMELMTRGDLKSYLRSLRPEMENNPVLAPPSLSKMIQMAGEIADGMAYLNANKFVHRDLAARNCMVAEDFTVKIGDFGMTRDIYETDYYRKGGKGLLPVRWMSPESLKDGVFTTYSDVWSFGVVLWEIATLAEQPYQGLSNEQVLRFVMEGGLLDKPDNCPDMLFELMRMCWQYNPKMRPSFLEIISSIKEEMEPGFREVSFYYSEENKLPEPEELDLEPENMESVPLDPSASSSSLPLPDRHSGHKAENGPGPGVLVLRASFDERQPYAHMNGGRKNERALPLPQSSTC
Chain of Serine/threonine-protein kinase Nek2 (Homo sapiens) (P51955 whole entry, the tested form may be a part): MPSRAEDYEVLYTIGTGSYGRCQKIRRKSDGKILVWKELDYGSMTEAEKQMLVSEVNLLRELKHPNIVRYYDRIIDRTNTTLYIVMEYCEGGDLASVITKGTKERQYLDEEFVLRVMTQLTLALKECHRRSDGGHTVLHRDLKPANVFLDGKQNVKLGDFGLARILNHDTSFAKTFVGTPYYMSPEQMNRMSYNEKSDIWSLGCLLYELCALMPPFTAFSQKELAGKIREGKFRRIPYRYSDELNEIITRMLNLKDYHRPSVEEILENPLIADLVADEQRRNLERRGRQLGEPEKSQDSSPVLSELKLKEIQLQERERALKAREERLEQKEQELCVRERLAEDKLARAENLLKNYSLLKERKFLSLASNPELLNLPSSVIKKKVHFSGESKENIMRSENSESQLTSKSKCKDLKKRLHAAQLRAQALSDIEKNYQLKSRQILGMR

COc1ccc(-c2ccc3c(N4CCOCC4)nc(N4C[C@@H](C)O[C@@H](C)C4)nc3n2)cc1CO [Ku-0063794]
Activity [1]: 90%
Activity [2]: 99%
Activity [3]: 81%
Activity [4]: 72%
Activity [5]: 86%
Activity [6]: 88%
Activity [7]: 99%
Activity [8]: 89%
Activity [9]: 72%
Activity [10]: 102%
Activity [11]: 86%
Activity [12]: 78%
Activity [13]: 75%
inhibition [14]: inactive
Activity (MEF): 9.4%
inhibition (mTORC1 (Homo sapiens) [15]): Active
inhibition (mTORC2 (Homo sapiens)): Active
inhibition (mTORC1 (Homo sapiens) [16]): Dose-Dependent Effect
